# “Also recorded” adds a separate entry of the source. Ends that are not written are not given here. Peptide text beside a SMILES is read from it. * marks the point of attachment. FITC = O=C1OC2(c3ccc(O)cc3Oc3cc(O)ccc32)c2ccc(NC(=S)*)cc21
# How the values were obtained:
# [1] = system: mBMEC monolayers; assay: In vitro permeability of mBMEC monolayers to inulin; assay type: cell-based, mouse; settings: JAM-Ap 0.1–1000 μg/ml, 0–72 h
# [2] = Physiological variables of mice before, during and 6 hrs after tMCAO; assay type: in vivo, mouse; settings: ip injection, n = 10
# [3] = target: T1, JAM-A (Mus musculus, UniProt O88792); assay type: binding
# T1 sequence (O88792 27-300): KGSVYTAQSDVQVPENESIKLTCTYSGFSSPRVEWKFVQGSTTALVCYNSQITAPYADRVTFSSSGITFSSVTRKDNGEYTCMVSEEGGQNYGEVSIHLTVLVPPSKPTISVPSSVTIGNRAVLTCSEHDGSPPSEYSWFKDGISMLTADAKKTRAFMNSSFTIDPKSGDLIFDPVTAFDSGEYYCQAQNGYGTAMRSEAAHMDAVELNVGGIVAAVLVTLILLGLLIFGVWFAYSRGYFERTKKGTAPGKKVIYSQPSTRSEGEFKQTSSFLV
# Summary of the method: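 mBMEC (first passage) plated in 96-well plates and incubated with a constant level of FITC-labelled peptide plus increasing unlabelled peptide. Cells washed 3× and fixed in 4% paraformaldehyde for 15 min at room temperature. Fluorescence read on a plate reader. Percent inhibition plotted against concentration and IC50 read from the curve. Three independent experiments.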
# [4] = system: BBB, FITC-inulin; settings: mouse, in vivo
# [5] = system: mBMEC; assay type: cell-based, mouse; settings: 12 h
# [6] = system: neutrophils and monocytes in blood; settings: mouse, in vivo
# [7] = system: ICAM-1; assay: Cell-based ELISA, ICAM-1 surface expression on mBMEC; design: species or system mouse; settings: CCL2 100 ng/ml
# [8] = target: T1, JAM-A; settings: brain endothelial cells; ref Stamatovic et al., 2012; cited from earlier work
# [9] = target: T1, JAM-A; assay: Cell-based ELISA, JAM-A surface expression on mBMEC; settings: CCL2 100 ng/ml; 2 and 24 h; p < 0.001
# [10] = system: CD31 + brain microvessel; settings: mouse, in vivo
# [11] = system: ICAM-1; assay: Cross binding of JAM-Ap-FITC to ICAM-1; design: species or system mouse; settings: increasing concentrations of anti-ICAM-1 antibody; presence and absence of JAM-A
# Summary of the method: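 bEnd.3 JAM-A-knockdown cells (stable shRNA) and JAM-A-expressing mBMEC in 96-well plates were primed with IL-1β plus TNF-α for 6 h or OGD/reoxygenation for 24 h in DMEM. They then received FITC-peptide with or without increasing anti-ICAM-1 antibody in D-PBS for 30 min at 4 °C. Cells washed 3×, fixed in 4% paraformaldehyde, and fluorescence read. FITC-scrambled peptide served as control.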
compound,measurement,setting,value
NPKSTRAFSNDDYVLNPTTG [JAM-Ap],"effect on barrier permeability to inulin (5 kDa), in vitro",[1],no effect on barrier permeability to inulin
same,Glucose,[2]; 15 min MCAO,142 ± 6 g/dL
same,PCO2,[2]; 15 min MCAO,34±2
same,PO2,[2]; 15 min MCAO,110±7
same,pH,[2]; 15 min MCAO,7.32±0.012
same,rCBF,[2]; 15 min MCAO,13±2%
same,Glucose,[2]; 6 hr post-tMCAO,128 ± 9 g/dL
same,PCO2,[2]; 6 hr post-tMCAO,36±1
same,PO2,[2]; 6 hr post-tMCAO,115±10
same,pH,[2]; 6 hr post-tMCAO,7.36±0.018
same,rCBF,[2]; 6 hr post-tMCAO,100±1%
same,Glucose,[2]; before,135 ± 3 g/dL
same,PCO2,[2]; before,32±2
same,PO2,[2]; before,123±5
same,pH,[2]; before,7.36±0.03
same,rCBF,[2]; before,100±0%
same,IC50,[3],25 nM
same,BBB permeability in control mice,[4],no effect on permeability
same,cell viability after treatment,[5],> 99%
same,blood MO (monocytes),[6],3.95 10^8
same,blood PMN,[6],0.99 10^9/l
CCL2: chemokine CCL2 (PeproTech),ICAM-1 surface expression,[7],surface expression was also increased; also recorded: A similar degree of surface accumulation
same,JAM-A relocalization,[8],JAM-A became relocalized from the lateral to the apical membrane of brain endothelial cells
same,cell surface (apical) expression of JAM-A,[9],increased apical membrane JAM-A expression; also recorded: an increase in cell surface (apical) expression of JAM-A
CC(C)C[C@H](NC(=O)[C@@H](NC(=O)[C@H](Cc1ccc(O)cc1)NC(=O)[C@H](CC(=O)O)NC(=O)[C@H](CC(=O)O)NC(=O)[C@H](CC(N)=O)NC(=O)[C@H](CO)NC(=O)[C@H](Cc1ccccc1)NC(=O)[C@H](C)NC(=O)[C@H](CCCNC(=N)N)NC(=O)[C@@H](NC(=O)[C@H](CO)NC(=O)[C@H](CCCCNC(=S)Nc1ccc2c(c1)C(=O)OC21c2ccc(O)cc2Oc2cc(O)ccc21)NC(=O)[C@@H]1CCCN1C(=O)[C@@H](N)CC(N)=O)[C@@H](C)O)C(C)C)C(=O)N[C@@H](CC(N)=O)C(=O)N1CCC[C@H]1C(=O)N[C@H](C(=O)N[C@H](C(=O)NCC(=O)O)[C@@H](C)O)[C@@H](C)O [JAM-Ap-FITC] (H-NPK(FITC)STRAFSNDDYVLNPTTG-OH; N-terminus and C-terminus assumed),accumulation at luminal side of CD31 + brain microvessel,[10],high accumulation
same,association with CD45 + cells in brain,[10],not associated with CD45 + cells
same,nonspecific trapping in ischemic lesion,[10],"comparable with labeled control peptide (cp), at the level of threshold"
same,accumulation in liver and lung microvessels or tissue,[10]; ip,did not detect significant amount
same,binding affinity for ICAM-1,[11],very low binding affinity

# — publication PMC4273560 (Neurobiology of disease, 2014)
